Compound activity deposited in PubChem by The Scripps Research Institute Molecular Screening Center.
Fam108B inh: counter-screen for RBBP9 inhibitors: inhibitors of mouse Fam108B; 300,000 tested, 0.33% active; inhibition, % at 9.51 µM; recombinant Fam108B, FP-Rh probe fluorescence polarization;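 active means inhibition above the screen mean inhibition plus 3 SD, computed separately per campaign, cut at about 18% in these data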;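 further: inhibitors lower polarization as less probe binds the enzyme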
LYPLA2 counter: LYPLA2 (human) inhibition in PME1 counter-screen; O95372; recombinant LYPLA2, FP-Rh probe fluorescence polarization; inhibition, % at 5.9 µM; 320,000 tested, 0.38% active; AID 2177;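 active means inhibition above the screen-wide mean plus 3 SD, limit set per campaign, cut at about 26% in these data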;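 further: 0% = LYPLA2 with DMSO and 100% = wells lacking LYPLA2 enzyme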
Target sequence (O95372 whole entry, looked up): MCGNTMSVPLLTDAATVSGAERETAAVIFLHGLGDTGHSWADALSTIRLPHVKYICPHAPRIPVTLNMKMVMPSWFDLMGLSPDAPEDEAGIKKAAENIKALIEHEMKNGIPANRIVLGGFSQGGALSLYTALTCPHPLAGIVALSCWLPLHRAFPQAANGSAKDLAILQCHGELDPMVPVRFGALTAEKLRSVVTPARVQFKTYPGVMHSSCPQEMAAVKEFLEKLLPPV
PME-1 primary: blocks human protein phosphatase methylesterase 1; AID 2130; inhibition, % at 5.9 µM; 320,000 tested, 0.53% active; recombinant PME-1, FP-Rh probe fluorescence polarization; Q9Y570;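 active means inhibition above the campaign mean of all compounds plus 3 SD, cut at about 26% in these data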;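 further: competitive labeling of PME-1 active site by serine hydrolase directed probe; 0% = PME-1 with DMSO and 100% = wells lacking PME-1 enzyme; inhibitors block probe labeling so polarization falls and inhibition rises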
LYPLA1 inh: counter-screen for PME1 inhibitors: inhibitors of human LYPLA1; 320,000 tested, 0.16% active; recombinant LYPLA1, FP-Rh probe fluorescence polarization; AID 2174; inhibition, % at 5.9 µM; O75608;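 active means inhibition above the mean of all tested compounds plus 3 SD, set per campaign, cut at about 14% in these data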;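 further: inhibitors block serine hydrolase probe labeling of LYPLA1 so polarization falls; 0% = enzyme with DMSO and 100% = wells lacking LYPLA1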
Target sequence (O75608 whole entry, looked up): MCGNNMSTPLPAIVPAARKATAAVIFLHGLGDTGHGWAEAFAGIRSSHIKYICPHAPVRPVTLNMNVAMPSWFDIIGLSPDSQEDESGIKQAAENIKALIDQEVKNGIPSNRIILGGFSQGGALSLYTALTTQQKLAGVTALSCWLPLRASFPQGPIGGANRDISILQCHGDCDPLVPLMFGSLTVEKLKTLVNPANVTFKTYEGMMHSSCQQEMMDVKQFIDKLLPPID
procasp3 activ: activates human procaspase-3; P42574; recombinant procaspase-3 D3A, Ac-DEVD-pNA absorbance 405 nm; activation, % at 8.5 µM; 330,000 tested, 0.11% active; AID 463141;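 active means activation above the mean of all tested compounds plus 3 SD, cut at about 21% in these data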;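 further: 0% = DMSO alone and 100% = DMSO wells spiked with extra 5 µM PC-3 D3A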
Target sequence (P42574 whole entry D9A/D28A/D175A): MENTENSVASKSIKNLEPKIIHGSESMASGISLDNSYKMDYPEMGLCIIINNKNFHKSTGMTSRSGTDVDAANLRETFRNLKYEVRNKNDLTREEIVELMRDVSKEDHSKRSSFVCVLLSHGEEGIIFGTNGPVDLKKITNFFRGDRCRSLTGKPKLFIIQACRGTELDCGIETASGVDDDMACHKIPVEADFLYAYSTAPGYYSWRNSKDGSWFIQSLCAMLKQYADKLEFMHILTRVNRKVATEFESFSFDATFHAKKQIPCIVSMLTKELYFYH
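Assay system – Procaspase-3 D3A mutant · Benchmarks – DMSO low control, extra-enzyme high control · Technique – 405 nm absorbance of p-nitroaniline, reads at 0 and 120 min · Doses – 8.5 µM nominal · Measure – % activation between DMSO and enzyme-spiked controls · Also added – Ac-DEVD-pNA chromogenic peptide substrate · Schedule – 1 h compound preincubation, 2 h substrate hydrolysis at 25 °C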
procasp7 counter: counter-screen for procaspase-3 activators: activators of human procaspase-7; P55210; recombinant procaspase-7, Ac-DEVD-pNA absorbance 405 nm; D23A/D198A/D206A triple mutant, cannot self-cleave; scale: DMSO 0, 5 µM enzyme 100; activation, % at 8.5 µM; 330,000 tested, 0.093% active; AID 463210;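 active means percent activation above the screen-wide mean plus 3 SD, cut at about 25% in these data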
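Assay system: Uncleavable procaspase-7 mutant enzyme / Input: 2 µM procaspase-7 mutant as dispensed / Dosing: single nominal 8.5 µM compound dose, 0.8% DMSO final / Timing: 1 h enzyme–compound preincubation and 2 h substrate reaction, both 25 °C / Detection: p-Nitroaniline absorbance at 405 nm, read at 0 and 120 min / Replication: singlicate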
LYPLA1 conf: LYPLA1 (human) inhibition, confirmation counter-screen. AID 2233. recombinant LYPLA1, FP-Rh probe fluorescence polarization. shares compounds with LYPLA1 inh. inhibition, % at 5.9 µM. 480 tested, 69% active;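 active means mean inhibition across replicates above the hit cutoff set in the primary screen, cut at about 15% in these data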;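 further: loss of FP-Rh probe labeling of LYPLA1 seen as lower polarization; 0% = LYPLA1 with DMSO and 100% = wells lacking LYPLA1 enzyme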
LYPLA2 confirm: LYPLA2 (human) inhibition, confirmation counter-screen; recombinant LYPLA2, FP-Rh probe fluorescence polarization; shares compounds with LYPLA2 counter; inhibition, % at 5.9 µM; 1,100 tested, 72% active;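 active means mean inhibition across replicates above the hit cutoff set in the primary screen, cut at about 26% in these data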;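 further: blocked labeling of the enzyme by serine hydrolase FP-Rh probe lowers polarization; 0% = enzyme with DMSO and 100% = wells lacking LYPLA2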
LYPLA2 ABPP: inhibitors of human LYPLA2; shares compounds with LYPLA2 counter; rhLYPLA2 in mouse brain proteome, gel ABPP FP-Rh; inhibition, % at 20 µM; 150 tested, 30% active; AID 652029;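 active means inhibition of LYPLA2 enzyme probe labeling above about 50%, limit read from the data; inactive means inhibition below that limit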;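 further: loss of FP-Rh probe labeling of the LYPLA2 gel band measured as band density; 0% = DMSO only control band and 100% = blank gel background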
PC3 dual counter: counter-screen: procaspase-3 (human) activation | activation, % at 8.5 µM | recombinant PC-3 D3A, Ac-DEVD-pNA absorbance 405 nm; aspartates 9, 28, 175 changed to alanine; 100% = enzyme control | shares compounds with procasp7 counter | 290 tested, under 10 active;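 active means mean percent activation across triplicates above a set limit taken from the earlier primary procaspase-3 screen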;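 further: 0% = DMSO wells and 100% = DMSO wells with 5 µM added PC-3 D3A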
Procasp7 act: procaspase-7 (human) activation, dual activator confirmation; activation, % at 8.5 µM; shares compounds with procasp7 counter; 290 tested, under 10 active; recombinant procaspase-7, Ac-DEVD-pNA absorbance 405 nm; D23A/D198A/D206A mutant that cannot self-cleave;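 active means mean activation above a set limit carried over from the earlier primary screen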;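 further: 0% = DMSO only and 100% = DMSO with added 5 µM PC-7 enzyme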
* = called active by the depositor; / = no result shown. Shown are actives, neighbours in structure and some others; about 1% of the full set was active somewhere.

SMILES	Fam108B inh	LYPLA2 counter	PME-1 primary	LYPLA1 inh	procasp3 activ	procasp7 counter	LYPLA2 confirm	others
CCOC(=O)C1CCN(c2ncnc3c2nnn3Cc2ccccc2Cl)CC1	0.1	48.4*	9.3	28.0*	0.6	9.1	53.6*	LYPLA1 conf=40.4*
O=C(Nc1ccccc1N1CCCC1)c1ccc([N+](=O)[O-])cc1Cl	-1.0	3.4	-1.8	0.2	-0.7	-7.9	/
COC(=O)Cn1c(O)c(N=NC(=O)CNC(=O)c2ccncc2)c2ccccc21	8.0	-1.6	-7.7	0.5	-1.7	4.4	/
COc1ccc(N2CCN(C(=O)COC(=O)c3ccc(-n4nc(C)cc4C)cc3)CC2)cc1	/	42.9*	-0.5	6.9	1.6	4.9	40.0*
COc1ccc2nc(NC(=O)c3sc4nc(C)cc(C)c4c3N)sc2c1	-4.1	5.5	-0.4	14.6*	21.1	71.5*	/	LYPLA1 conf=17.7*;PC3 dual counter=-28.5;Procasp7 act=-35.8
Cc1cccc2c(N=Nc3ccccc3)c(O)[nH]c12	-0.6	0.4	3.7	-1.0	-14.5	-27.1	/
O=C(C[n+]1ccc(-c2ccccc2)cc1)Nc1ccc([N+](=O)[O-])cc1	-0.5	19.6	3.0	-0.4	4.0	-2.9	/
O=c1c2ccccc2nnn1CCO	1.2	3.8	-2.0	0.6	3.8	7.5	/
CCn1c(SC(C)C(=O)NCC2CCCO2)nc2scc(-c3ccccc3)c2c1=O (stereo not given)	-1.3	-0.6	-0.6	2.6	14.5	-1.6	/
CC(=O)Nc1ccc(NC(=O)CSc2nnc3ccc(-c4cccnc4)nn23)cc1	-1.8	2.7	2.4	4.8	2.2	1.7	/
CC#CC(=O)N1CCC(n2nccc2NC(=O)c2ccc3c(c2)OCO3)CC1	5.0	31.0*	4.0	26.0*	5.2	-6.0	30.1*	LYPLA1 conf=36.6*
CCCn1nc(C(=O)NNC(=O)C2CSC3(C)CCC(=O)N23)c2ccccc2c1=O (stereo not given)	-0.3	-3.2	0.8	-0.7	-0.1	2.1	/
OC(COc1cccc2ccccc12)CN1CCN(c2cccc(Cl)c2)CC1 (stereo not given)	3.8	35.3*	-1.3	12.9	5.3	-3.9	21.6
O=C(/C=C/c1ccccc1)N1CCN(CCN2C(=O)c3cccc4cccc(c34)C2=O)CC1	-3.1	63.6*	-3.4	36.6*	-1.5	-2.7	58.7*	LYPLA1 conf=35.0*
Cc1nnc(C)n1/N=C/C=C/c1ccccc1	-3.6	3.5	-0.2	0.7	-2.3	-6.3	/
CCOC(=O)N1CCN(C(=O)/C(=C/c2cccs2)NC(=O)c2cccs2)CC1	0.3	-7.1	-0.9	-1.6	5.1	-1.3	/
O=C(c1ccc(S(=O)(=O)N2CCCCC2)cc1)N1CCN(CCN2C(=O)c3cccc4cccc(c34)C2=O)CC1	3.5	34.5*	4.1	20.3*	-2.2	5.9	59.8*	LYPLA1 conf=42.2*
CC(C)(C)OC(=O)C[C@H]1C/C=C\C[C@@H](CC(=O)N(CCO)Cc2ccccc2)C(=O)N[C@@H](Cc2ccccc2)COC1=O	/	/	/	/	1.7	-0.3	/
CCCOc1ccc(-c2csc3ncn(Cc4ccc(C(=O)O)cc4)c(=O)c23)cc1	-2.3	30.0*	-8.1	-5.3	11.7	5.5	33.2*
C=CCn1c(SCC(=O)N2CCCC2=O)nc2sc(CC)cc2c1=O	/	38.5*	36.8*	21.5*	7.3	-12.2	-2.7	LYPLA1 conf=4.2
Cc1nn(C)c(C)c1NC(=O)COc1ccc(Cl)cc1Br	/	2.8	-4.2	-1.9	1.5	-10.9	/
O=C(O)CN1C(=O)/C(=C\c2cccc(OCc3ccc(Cl)cc3)c2)SC1=S	-1.3	27.9*	6.8	-2.6	-4.4	-14.0	27.1*
O=C(CCc1nnc(CCC2CCCCC2)o1)NCCc1cccnc1	9.5	7.3	4.2	4.4	-1.7	12.7	/
O=C(NCc1cccc(C(F)(F)F)c1)C1CCC(=O)N(C2CCCCCC2)C1 (stereo not given)	-4.5	5.8	0.2	0.1	4.0	7.0	/
C/C(=N/OC(=O)C1CC1)c1cc(-c2ccc(Cl)cc2)no1	5.2	37.4*	-0.5	4.5	4.5	4.2	22.1
SMILES	Fam108B inh	LYPLA2 counter	PME-1 primary	LYPLA1 inh	procasp3 activ	procasp7 counter	LYPLA2 confirm	others
NNC(=S)NCc1ccccc1	2.5	-0.4	-0.9	2.5	-1.9	-3.4	/
Cc1ccc(NC(=O)c2cccc(Oc3ccc([N+](=O)[O-])cc3)c2)c(C(=O)O)c1	-10.0	25.9*	-21.7	0.0	5.6	-8.7	38.1*
O=[N+]([O-])c1ccc(Oc2ccc(/C=N/O)cc2)nc1	7.2	40.5*	-4.1	5.1	5.2	2.1	26.4*
O=C(/C=C/c1ccc(Br)cc1)N1CCN(c2cccc(C(F)(F)F)c2)CC1	1.1	77.9*	0.2	46.3*	-11.5	1.0	62.9*	LYPLA1 conf=48.8*
NC(=O)c1cc([N+](=O)[O-])ccc1NCC1CCCCC1	7.2	42.7*	-7.2	24.5*	-0.4	-7.3	37.3*	LYPLA1 conf=30.6*
CCCn1c(=O)c(C(=O)OCC)c(O)c2cc(Br)ccc21	-3.1	-6.4	-0.2	-4.2	-2.9	0.2	/
